Results on 54 variants are retold here after the RNAGym collection of RNA variant scans (doi:10.1101/gad.245936.114).

This sample holds only a part of the variants without activity.

B1: tRNA (parent)
chain: CUCUCGGUAGCCAAGUUGGUUUAAGGCGCAAGACUUUAAUUUAUCACUACGAAAUCUUGAGAUCGGGCGUUCGACUCGCCCCCGGGAGAUUUUUUCCUCGAGCAA

Variants of B1 are the subject of the data set. The experiment in a line: nonsense suppression (GFP-seq) (ratio to wild type); higher = more function; SUP4oc tRNA, yeast GFP reporter sort-seq. In short, it runs like this: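 Yeast were grown in raffinose/galactose medium with 80 mg/L adenine, each strain bearing a genome-integrated ochre-suppressor tRNA variant from a ~3% random-mutation library, a galactose-driven GFP ochre reporter, and RFP. After sorting into GFP/RFP bins, every bin was sequenced on an Illumina platform at phred ≥30. The GFPSEQ value, a measure of nonsense suppression, is the weighted bin median GFP/RFP relative to the unmutated parent tRNA, using each variant's estimated cell share per bin as the weight. Only variants with ≥100 reads and ≥30 cells were included.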
Consider CUCUCGGUAGCCAAGUUGGUUUAAGGCGCGAGACUUUAAUUUAUCACUACGAAAUCUUGAGAUUGGGCGUUCGACUCGCCCCCGGGAGAUUUUUUCCUCGAGCAA, for which the nonsense suppression was 0.0605. To CUCUCGGUAGCCAAGUUGGUUUAAGGCGCGAGACUUUAAUUUAUCACUACGAAAUCUUGAGAUCGGGCGUUCGACUUGCCCCCGGGAGAUUUUUUCCUCGAGCAA belongs not above 0.026. As to CUCUCGGUAGCCAAGUUGGUUUAAGGCGCGAGACUUUAAUUUAUCACUACGAAAUCUUGAGAUCGGGCGUUCGACUCGCCCCCGAGAGAUUUUUUCCUCGAGCAA, the nonsense suppression was 0.793. On to CUCUCGGUAGCCAAGUUGGUUUAAGGCGCGAGACUUUAAUUUAUCACUACGAAAUCUUGAGAUCGGGCGUUCGACUCGCCCCCGCGAGAUUUUUUCCUCGAGCAA, for which the nonsense suppression is not above 0.026. To CUCUCGGUAGCCAAGUUGGUUUAAGGCGCGAGACUUUAAUUUAUCACUACGAAAUCUUGAGAUCGGGCGUUCGACUCGCCCCCGGGAGCUUUUUUCCUCGAGCAA belongs 0.0603; to CUCUCGGUAGCCAAGUUGGUUUAAGGCGCGAGACUUUAAUUUAUCACUACGAAAUCUUGAGAUCGGGCGUUCGACUCGCCCCCGGGAGUUUUUUUCCUCGAGCAA, 0.0271; to CUCUCGGUAGCCAAGUUGGUUUAAGGCGCUAGACUUUAAUUUAUCACUACGAACUCUUGAGAUCGGGCGUUCGACUCGCCCCCGGGAGAUUUUUUCCUCGAGCAA, 0.0467. CUCUCGGUAGCCAAGUUGGUUUAAGGCGCGAGACUUUAAUUUAUCACUACGAAAUCUUGAGAUCGGGCGUUCGACUCGCCCUCGGGAGAUUUUUUCCUCGAGCAA: the nonsense suppression was determined as 0.0497. Consider CUCUCGGUAGCCAAGUUGGUUUAAGGCGCGAGACUUUAAUUUAUCACUACGAAAUCUUGGGAUCGGGCGUUCGACUCGCCCCCGGGAGAUUUUUUCCUCGAGCAA, for which the nonsense suppression came to 0.108. Take CUCUCGGUAGCCAAGUUGGUUUAAGGCGCGAGACUUUAAUUUAUCACUACGAAAUCUUGAGAUCGGGCGUUCGACACGCCCCCGGGAGAUUUUUUCCUCGAGCAA: the nonsense suppression was 0.043.

Turning to CUCUCGGUAGCCAAGUUGGUUUAAGGCGCCAGACUUUAAUUUAUCACUACGAAAUCUGGAGAUCGGGCGUUCGACUCGCCCCCGGGAGAUUUUUUCCUCGAGCAA, the nonsense suppression is 1.02. Take CUCUCGGUAGCCAAGUUGGUUUAAGGCGCCAGACUUUAAUUUAUCACUACGAAAUCUUGAGAUCGGGCGCUCGACUCGCCCCCGGGAGAUUUUUUCCUCGAGCAA: the nonsense suppression is not above 0.026. Take CUCUCGGUAGCCAAGUUGGUUUAAGGCGCGGGACUUUAAUUUAUCACUACGAAAUCUUGUGAUCGGGCGUUCGACUCGCCCCCGGGAGAUUUUUUCCUCGAGCAA: the nonsense suppression amounted to 0.726. As to CUCUCGGUAGCCAAGUUGGUUUAAGGCGCGAGACUUUAAUUUAUCACUACGAAAUCUUGAAAUCGGGCGUUCGACUCGCCCCCGGGAGAUUUUUUCCUCGAGCAA, the nonsense suppression came out at 0.75. Consider CUCUCGGUAGCCAAGUUGGUUUAAGGCGCGAGACUUUAAUUUAUCACUACGAAAUCUUGACAUCGGGCGUUCGACUCGCCCCCGGGAGAUUUUUUCCUCGAGCAA, for which the nonsense suppression was 0.251.

For the variant CUCUCGGUAGCCAAGUUGGUUUAAGGCGCUUGACUUUAAUUUAUCACUACGAAAUCUUGAGAUCGGGCGUUCGACUCGCACCCGGGAGAUUUUUUCCUCGAGCAA, the nonsense suppression was not above 0.026.

Consider CUCUCGGUAGCCAAGUUGGUUUAAGGCGCGAGACUUUAAUUUAUCACUACGAAUUCUUGAGAUCGGGCGUUCGACUCGCCCCCGGGAGAUUUUUUCCUCGAGCAA, for which the nonsense suppression came out at 1.2. For CUCUCGGUAGCCAAGUUGGUUUAAGGCGCGAGACUUUAAUUUAUCACUACGAACUCUUGAGAUCGGGCGUUCGACUCGCCCCCGGGAGAUUUUUUCCUCGAGCAA, the nonsense suppression stood at 0.077.

For the variant CUCUCGGUAGCCAAGUUGGUUUAAGGCGCUAGACUUUAAUUUAUCACUACGAAAUCUUGUGAUCGGGUGUUCGACUCGCCCCCGGGAGAUUUUUUCCUCGAGCAA, the nonsense suppression is 0.0354. For the variant CUCUCGGUAGCCAAGUUGGUUUAAGGCGCGAGACUUUAAUUUAUCACUACGAAAGCUUGAGAGAGGGCGUUCGACUCGCCCCCGGGAGAUUUUUUCCUCGAGCAA, the nonsense suppression was not above 0.026. With CUCUCGGUAGCCAAGUUGGUUUAAGGCGCUAGACUUUAAUUUAUCACUACGAAAUCUUGUGAUCGGGCGUUCGACUCGCCCCCGGGAGAUUUUUUCCUCGAGCAA, the nonsense suppression was determined as 0.769. To CUCUCGGUAGCCAAGUUGGUUUAAGGCGCUAGACUUUAAUUUAUCACUACGAAAUCUUGGGAUCGGGCGUUCGACUCGCCCCCGGGAGAUUUUUUCCUCGAGCAA belongs 0.27.

Regarding CUCUCGGUAGCCAAGUUGGUUUAAGGCGCGAGGCUUUAAUUUAUCACUACGAAAUCUUGAGAUCGGGCGUUCGACUCGCCCCCGGGAGAUUUUUUCCUCGAGCAA, the nonsense suppression was determined as 0.046.

Regarding CUCUCGGUAGCCAAGUUGGUUUAAGGCGCGAGUCUUUAAUUUAUCACUACGAAAUCUUGAGAUCGGGCGUUCGACUCGCCCCCGGGAGAUUUUUUCCUCGAGCAA, the nonsense suppression was not above 0.026.

As to CUCUCGGUAGCCAAGUUGGUUUAAGGCGCGAGACUUUAAUUUAUCACUACGAAAUCUUGAGAUCGGGCGUUGGACUCGCCCCCGGGAGAUUUUUUCCUCGAGCAA, the nonsense suppression was determined as 0.0409. In the case of CUCUCGGUAGCCAAGUUGGUUUAAGGCGCGAGACUUUAAUUUAUCACUACGAAAUCUUGAGAUCGGGCGUACGACUCGCCCCCGGGAGAUUUUUUCCUCGAGCAA, the nonsense suppression worked out at 0.05.

For CUCUCGGUAGCCAAGUUGGUUUAAGGCGCGAGACUUUAAUUUAUCACUACGAAAUCUUGAGAUCGGGCGUCCGACUCGCCCCCGGGAGAUUUUUUCCUCGAGCAA, the nonsense suppression was found to be 0.035. To CUCUCGGUAGCCAAGUUGGUUUAAGGCGCUAGACUUUAAUUUAUCACUACGAAAUCUUGAGAUCGGGCGUUCGCCUCGCCCCCGGGAGAUUUUUUCCUCGAGCAA belongs 0.0264. As to CUCUCGGUAGCCAAGUUGGUUUAAGGCGCUAGACUUUAAUUUAUCACUACGAAAUCUUGAGAUCGGGCGUUCGUCUCGCCCCCGGGAGAUUUUUUCCUCGAGCAA, the nonsense suppression is 0.0497.

Turning to CUCUCGGUAGCCAAGUUGGUUUAAGGCGCGAGACUUUAAUUUAUCACUACGAAAUCUUGAGAUCGGGCGUUCGGCUCGCCCCCGGGAGAUUUUUUCCUCGAGCAA, the nonsense suppression turned out to be 0.098. As for CUCUCGGUAGCCAAGUUGGUUUAAGGCGCGAGACUUUAAUUUAUCACUACGAAAUCUUGAGAUCGGGCGUUCGCCUCGCCCCCGGGAGAUUUUUUCCUCGAGCAA, the nonsense suppression worked out at 0.0554. As for CUCUCGGUAGCCAAGUUGGUUUAAGGCGCGAGACUUUAAUUUAUCACUACGAAAUCUUGAGAUCGGGCGUUCGUCUCGCCCCCGGGAGAUUUUUUCCUCGAGCAA, the nonsense suppression stood at 0.028. As for CUCUCGGUAGCCAAGUUGGUUUAAGGCGCGAGACUUUAAUUUAUCACUACGAAAUCUUCCGAUCGGGCGUUCGACUCGCCCCCGGGAGAUUUUUUCCUCGAGCAA, the nonsense suppression is not above 0.026.

On to CUCUCGGUAGCCAAGUUGGUUUAAGGCGCGAGACUUUAAUUUAUCACUACGAAAUCUUGAGAUCGGGCGUUCGACUCGCCCCAGGGAGAUUUUUUCCUCGAGCAA, for which the nonsense suppression is not above 0.026.

With CUCUCGGUAGCCAAGUUGGUUUAAGGCGCGAGACUUUAAUUUAUCACUACGAAAUCUUGAGAUCGGGCGUUCGACUCACCCCCGGGAGAUUUUUUCCUCGAGCAA, the nonsense suppression stood at 0.101. Take CUCUCGGUAGCCAAGUUGGUUUAAGGCGCGAGACUUUAAUUUAUCACUACGAAAUCUUAAGAUCGGGCGUUCCACUCGCCCCCGGGAGAUUUUUUCCUCGAGCAA: the nonsense suppression was not above 0.026. Take CUCUCGGUAGCCAAGUUGGUUUAAGGCGCUAGACUUUAAUUUAUCACUACGAAAUCUUGAGAUCGGGCGUUCGACUGGCCCCCGGGAGAUUUUUUCCUCGAGCAA: the nonsense suppression was found to be 0.0332. As for CUCUCGGUAGCCAAGUUGGUUUAAGGCGCUAGACUUUAAUUUAUCACUACGAAAUCUUGAGAUCGGGCGUUCGACUUGCCCCCGGGAGAUUUUUUCCUCGAGCAA, the nonsense suppression was not above 0.026. To CUCUCGGUAGCCAAGUUGGUUUAAGGCGCUAGACUUUAAUUUAUCACUACGAAAUCUUGAGAUCGGGCGUUCGACUCGCCCGCGGGAGAUUUUUUCCUCGAGCAA belongs not above 0.026. To CUCUCGGUAGCCAAGUUGGUUUAAGGCGCUAGACUUUAAUUUAUCACUACGAAAUCUUGAGAUCGGGCGUUCGACUCGCCACCGGGAGAUUUUUUCCUCGAGCAA belongs 0.0383; to CUCUCGGUAGCCAAGUUGGUUUAAGGCGCGAGACUUUAAUUUAUCACUACGAAAUCUUGAGAUCGGGCGUUCGACUCGUCCCCGGGAGAUUUUUUCCUCGAGCAA, 0.207; to CUCUCGGUAGCCAAGUUGGUUUAAGGCGCGAGACUUUAAUUUAUCACUACGAAAUCUUGAGACCGGGCGUUCGACUCGCCCCCGGGAGAUUUUUUCCUCGAGCAA, 0.205. Consider CUCUCGGUAGCCAAGUUGGUUUAAGGCGCUGGACUUUAAUUUAUCACUACGAAAUCUUGAGAUCGGGCGUUCGACUCGCCCCCGGGAGAUUUUUUCCUCGAGCAA, for which the nonsense suppression was found to be 0.25. To CUCUCGGUAGCCAAGUUGGUUUAAGGCGCUUGACUUUAAUUUAUCACUACGAAAUCUUGAGAUCGGGCGUUCGACUCGCCCCCGGGAGAUUUUUUCCUCGAGCAA belongs 0.035; to CUCUCGGUAGCCAAGUUGGUUUAAGGCGCGAGACUUUAAUUUAUCACUACGAAAUCUUGAGAUCGGGCGUUCGACUCGCCCCCGGGAGAUUUUUUCCUCGAGCAA, 1.11. As to CUCUCGGUAGCCAAGUUGGUUUAAGGCGCUAGACUUUAAUUUAUCACUACGAAAUCUUGAGAUCGGGCGUUCGACUCGCCCCCGGGAGAUUUUUUCCUCGAGCAA, the nonsense suppression came to 0.575. As to CUCUCGGUAGCCAAGUUGGUUUAAGGCGCUAGACUUUAAUUUAUCACUACGAAAUCUUGAGAUUGGGCGUUCGACUCGCCCCCGGGAGAUUUUUUCCUCGAGCAA, the nonsense suppression was not above 0.026. In the case of CUCUCGGUAGCCAAGUUGGUUUAAGGCGCGAGACUUUAAUUUAUCACUACGAAAUCUUGAGAUCGGGCGUUCGAUUCGCCCCCGGGAGAUUUUUUCCUCGAGCAA, the nonsense suppression was found to be 1.19. In the case of CUCUCGGUAGCCAAGUUGGUUUAAGGCGCUAGACUUUAAUUUAUCACUACGAAAUCUUGAGAUCGGGCGUUCGACUCGCCCCCGGGAGUUUUUUUCCUCGAGCAA, the nonsense suppression was determined as 0.0434. Turning to CUCUCGGUAGCCAAGUUGGUUUAAGGCGCUAGACUUUAAUUUAUCACUACGAAAUCUUGAGAUCGGGGGUUCGACUCGCCCCCGGGAGAUUUUUUCCUCGAGCAA, the nonsense suppression is not above 0.026. To CUCUCGGUAGCCAAGUUGGUUUAAGGCGCUAGACUUUAAUUUAUCACUACGAAAUCUUGAGGUCGGGCGUUCGACUCGCCGCCGGGAGAUUUUUUCCUCGAGCAA belongs not above 0.026; to CUCUCGGUAGCCAAGUUGGUUUAAGGCGCGAGACUUUAAUUUAUCACUACGAAAUCUUGAGAUCGGGCGUUCAAAUCGCCCCCGGGAGAUUUUUUCCUCGAGCAA, 0.318; to CUCUCGGUAGCCAAGUUGGUUUAAGGCGCUAGACUUUAAUUUAUCACUACGAAAUCUUGAGAUCGGGCGUUCGACUCGGCCCCGGGAGAUUUUUUCCUCGAGCAA, not above 0.026. Take CUCUCGGUAGCCAAGUUGGUUUAAGGCGCUAGACUUUAAUUUAUCACUACGAAAUCUUGAGAUCGGGCGUUCGACUCGUCCCCGGGAGAUUUUUUCCUCGAGCAA: the nonsense suppression was 0.144.
